Laboratory results published in paper PMC4084622 (Journal of Medicinal Chemistry, 2014).
In brackets after ≈: the same amount, converted by molar mass. Like-named read-outs stand apart in the source and are kept apart here.

Experiments:
[1] = system: M. smegmatis cells, ΔpH; format: cell-based, Mycobacterium smegmatis
[2] = target: M. smegmatis MenA (MsMenA) (Mycolicibacterium smegmatis, UniProt A0QR52); settings: read-out: MenA IC50; same assay as used here; cited from earlier work
[3] = system: E. coli IMVs, ΔpH; experiment: ΔpH collapse in E. coli inverted membrane vesicles; format: biochemical, Escherichia coli; settings: qualitative
[4] = target: M. tuberculosis cis-decaprenyl diphosphate synthase (Rv2361) (Mycobacterium tuberculosis, UniProt P9WFF7); experiment: cis-decaprenyl diphosphate synthase inhibition; format: biochemical
Chain of M. tuberculosis cis-decaprenyl diphosphate synthase (Rv2361) (P9WFF7 whole entry): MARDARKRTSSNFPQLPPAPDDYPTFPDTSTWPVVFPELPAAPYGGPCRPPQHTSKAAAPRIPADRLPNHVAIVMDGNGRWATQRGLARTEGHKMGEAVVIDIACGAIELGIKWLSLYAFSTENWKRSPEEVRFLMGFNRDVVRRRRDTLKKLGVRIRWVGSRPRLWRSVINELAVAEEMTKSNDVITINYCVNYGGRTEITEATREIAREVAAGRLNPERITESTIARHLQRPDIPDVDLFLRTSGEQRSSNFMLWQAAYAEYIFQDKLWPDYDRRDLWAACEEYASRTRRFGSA

[5] = target: M. tuberculosis cis-farnesyl diphosphate synthase (Rv1086) (Mycobacterium tuberculosis, UniProt P9WFF5); experiment: cis-farnesyl diphosphate synthase inhibition; format: biochemical
Chain of M. tuberculosis cis-farnesyl diphosphate synthase (Rv1086) (P9WFF5 whole entry): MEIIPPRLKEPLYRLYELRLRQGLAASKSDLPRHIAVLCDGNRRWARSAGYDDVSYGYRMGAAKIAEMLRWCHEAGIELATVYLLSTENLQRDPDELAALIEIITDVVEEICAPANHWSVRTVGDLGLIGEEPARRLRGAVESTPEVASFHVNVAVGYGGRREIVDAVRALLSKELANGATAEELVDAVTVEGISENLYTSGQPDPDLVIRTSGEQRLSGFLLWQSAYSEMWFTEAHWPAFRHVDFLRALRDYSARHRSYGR

[6] = system: B. subtilis; experiment: microbe, parasite or virus in culture; format: cell-based; settings: Bacillus subtilis
[7] = target: S. aureus farnesyl diphosphate synthase (FPPS) (Staphylococcus aureus, UniProt Q2FY48); experiment: biochemical
Chain of S. aureus farnesyl diphosphate synthase (FPPS) (Q2FY48 1-293): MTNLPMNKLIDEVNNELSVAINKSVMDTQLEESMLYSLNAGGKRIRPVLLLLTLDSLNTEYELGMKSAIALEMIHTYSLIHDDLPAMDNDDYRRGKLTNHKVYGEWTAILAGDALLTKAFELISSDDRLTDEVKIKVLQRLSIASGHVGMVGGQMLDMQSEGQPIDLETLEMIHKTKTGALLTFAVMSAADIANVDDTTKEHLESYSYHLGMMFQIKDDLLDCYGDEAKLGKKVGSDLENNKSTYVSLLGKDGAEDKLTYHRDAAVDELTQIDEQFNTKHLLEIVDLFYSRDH

[8] = target: M. smegmatis membrane dehydrogenases (NADH, deamino-NADH, succinate, lactate substrates); experiment: Dehydrogenase activities, MTT reduction, M. smegmatis membranes; format: biochemical, Mycobacterium smegmatis; settings: in general (all substrates except malate)
[9] = system: nonreplicating M. tuberculosis (streptomycin-starved 18b); format: cell-based, Mycobacterium tuberculosis; settings: for effect on nonreplicating bacterial activity (CFU): 7 days
[10] = target: E. coli undecaprenyl diphosphate synthase (UPPS) (Escherichia coli, UniProt P60472); experiment: E. coli UPPS inhibition; format: biochemical
Chain of E. coli undecaprenyl diphosphate synthase (UPPS) (P60472 whole entry): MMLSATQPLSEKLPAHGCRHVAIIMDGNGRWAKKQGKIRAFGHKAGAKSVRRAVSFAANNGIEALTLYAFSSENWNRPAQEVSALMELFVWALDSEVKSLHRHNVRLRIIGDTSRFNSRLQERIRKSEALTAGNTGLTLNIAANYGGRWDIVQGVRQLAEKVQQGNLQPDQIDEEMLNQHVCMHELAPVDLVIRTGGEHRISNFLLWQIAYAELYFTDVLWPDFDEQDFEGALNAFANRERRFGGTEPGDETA

[11] = target: T1, human SQS (Homo sapiens, UniProt P37268); experiment: Human SQS inhibition; format: biochemical
T1 sequence (P37268 1-417): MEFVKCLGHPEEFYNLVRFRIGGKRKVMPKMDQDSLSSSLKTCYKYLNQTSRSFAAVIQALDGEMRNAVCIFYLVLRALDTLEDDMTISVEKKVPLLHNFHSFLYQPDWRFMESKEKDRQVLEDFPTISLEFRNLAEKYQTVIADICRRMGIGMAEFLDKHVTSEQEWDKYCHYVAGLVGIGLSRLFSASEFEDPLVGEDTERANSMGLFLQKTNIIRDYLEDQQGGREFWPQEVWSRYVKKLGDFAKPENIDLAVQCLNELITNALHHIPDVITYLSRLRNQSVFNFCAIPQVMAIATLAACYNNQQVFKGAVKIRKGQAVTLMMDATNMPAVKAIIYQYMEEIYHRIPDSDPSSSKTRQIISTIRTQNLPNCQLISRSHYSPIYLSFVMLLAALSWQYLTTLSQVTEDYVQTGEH

[12] = target: P. vivax geranylgeranyl diphosphate synthase (GGPPS) (Plasmodium vivax, UniProt A5K4U6); experiment: biochemical
Chain of P. vivax geranylgeranyl diphosphate synthase (GGPPS) (A5K4U6 1-375): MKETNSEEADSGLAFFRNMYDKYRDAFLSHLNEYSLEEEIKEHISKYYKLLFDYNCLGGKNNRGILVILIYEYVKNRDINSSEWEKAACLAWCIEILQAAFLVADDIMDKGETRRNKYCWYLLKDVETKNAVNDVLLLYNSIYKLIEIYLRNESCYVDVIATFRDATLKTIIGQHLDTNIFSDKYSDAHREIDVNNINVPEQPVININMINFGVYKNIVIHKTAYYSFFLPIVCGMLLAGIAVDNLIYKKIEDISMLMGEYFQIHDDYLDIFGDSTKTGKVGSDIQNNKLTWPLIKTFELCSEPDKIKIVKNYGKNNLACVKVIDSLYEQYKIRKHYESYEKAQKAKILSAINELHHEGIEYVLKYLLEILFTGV

[13] = system: S. cerevisiae; experiment: microbe, parasite or virus in culture; format: cell-based, Saccharomyces cerevisiae; settings: for IC50: Saccharomyces cerevisiae
[14] = system: E. coli; experiment: microbe, parasite or virus in culture; format: cell-based; settings: Escherichia coli
[15] = target: malate dehydrogenase (Mycolicibacterium smegmatis, UniProt A0QVL2); experiment: Malate dehydrogenase activity, MTT reduction, M. smegmatis membranes; format: biochemical, Mycobacterium smegmatis
Chain of malate dehydrogenase (A0QVL2 whole entry): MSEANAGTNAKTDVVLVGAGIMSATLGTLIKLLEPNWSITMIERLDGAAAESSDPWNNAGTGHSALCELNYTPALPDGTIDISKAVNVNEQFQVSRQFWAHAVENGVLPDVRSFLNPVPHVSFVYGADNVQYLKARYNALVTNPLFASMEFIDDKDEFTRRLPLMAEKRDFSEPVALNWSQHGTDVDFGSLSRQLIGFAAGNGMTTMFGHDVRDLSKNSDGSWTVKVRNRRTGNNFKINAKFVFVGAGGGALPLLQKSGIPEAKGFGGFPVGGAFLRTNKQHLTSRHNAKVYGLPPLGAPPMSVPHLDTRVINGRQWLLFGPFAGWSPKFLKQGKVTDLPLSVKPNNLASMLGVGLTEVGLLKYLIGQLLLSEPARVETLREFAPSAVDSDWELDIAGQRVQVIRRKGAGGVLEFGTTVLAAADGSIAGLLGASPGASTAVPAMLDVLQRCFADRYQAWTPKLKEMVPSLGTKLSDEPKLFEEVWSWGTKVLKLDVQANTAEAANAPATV

[16] = system: M. tuberculosis; experiment: microbe, parasite or virus in culture; format: cell-based, Mycobacterium tuberculosis; settings: for MIC: Mycobacterium tuberculosis
[17] = target: T2, SaCrtM (Staphylococcus aureus, UniProt A9JQL9); experiment: SaCrtM inhibition; format: biochemical, S. aureus
T2 sequence (A9JQL9 1-287): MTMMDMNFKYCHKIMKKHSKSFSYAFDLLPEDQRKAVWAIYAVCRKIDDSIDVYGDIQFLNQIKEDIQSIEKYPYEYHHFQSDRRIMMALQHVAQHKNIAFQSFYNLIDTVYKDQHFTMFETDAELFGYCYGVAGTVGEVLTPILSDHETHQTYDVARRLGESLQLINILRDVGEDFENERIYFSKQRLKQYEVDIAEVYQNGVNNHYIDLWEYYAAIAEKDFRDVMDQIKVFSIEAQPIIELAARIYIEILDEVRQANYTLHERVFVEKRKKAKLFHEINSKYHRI

[18] = system: MCF-7; experiment: cells; format: cell-based; settings: Homo sapiens, MCF7, read-out: MCF-7 IC50
[19] = system: S. aureus (MRSA USA300 strain); experiment: microbe, parasite or virus in culture; format: cell-based; settings: Staphylococcus aureus, MRSA|USA300, read-out: Sa MIC, MRSA USA300 strain
[20] = system: C. albicans; experiment: microbe, parasite or virus in culture; format: cell-based; settings: Candida albicans
[21] = target: S. aureus undecaprenyl diphosphate synthase (UPPS) (Staphylococcus aureus, UniProt P60477); experiment: S. aureus UPPS inhibition; format: biochemical
Chain of S. aureus undecaprenyl diphosphate synthase (UPPS) (P60477 whole entry): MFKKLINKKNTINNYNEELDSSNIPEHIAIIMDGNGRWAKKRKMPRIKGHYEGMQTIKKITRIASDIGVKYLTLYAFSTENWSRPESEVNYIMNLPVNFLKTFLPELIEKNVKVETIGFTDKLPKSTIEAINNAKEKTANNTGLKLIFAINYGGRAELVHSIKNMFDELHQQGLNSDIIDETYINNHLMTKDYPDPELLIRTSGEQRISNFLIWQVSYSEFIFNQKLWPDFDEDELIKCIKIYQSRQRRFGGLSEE

[22] = system: M. smegmatis; settings: cited from earlier work
[23] = system: M. tuberculosis; settings: cited from earlier work
[24] = system: M. smegmatis cells, ATP synthesis; experiment: ATP/ADP determination in M. smegmatis cells; format: cell-based, Mycobacterium smegmatis
Summary of the method: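 Cells grown 8 h in Middlebrook 7H9-ADC-Tween 80 and diluted to OD600 of 2. Test compounds added at several concentrations, with incubation at 37 °C and 200 rpm. ATP/ADP ratio read with a commercial ADP/ATP ratio kit after 10 and 60 min.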

[25] = read-out: Mt MIC (in parentheses)
[26] = read-out: Bs IC50 (in parentheses)
[27] = read-out: Sc IC50 (in parentheses)
[28] = read-out: Ca IC50 (in parentheses)

Chain of M. smegmatis MenA (MsMenA) (A0QR52 1-289): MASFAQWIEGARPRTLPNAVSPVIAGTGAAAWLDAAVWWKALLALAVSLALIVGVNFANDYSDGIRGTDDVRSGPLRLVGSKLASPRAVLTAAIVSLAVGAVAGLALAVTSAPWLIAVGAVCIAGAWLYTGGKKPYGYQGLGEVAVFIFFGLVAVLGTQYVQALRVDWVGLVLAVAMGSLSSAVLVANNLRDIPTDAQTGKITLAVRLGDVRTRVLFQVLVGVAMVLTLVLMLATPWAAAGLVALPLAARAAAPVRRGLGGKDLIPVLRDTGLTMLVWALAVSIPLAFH

N#CC(C#N)=NNc1cccc(Cl)c1 [CCCP, m-chlorophenylcarbonyl cyanide phenylhydrazone]
effect on pH gradient (ΔpH) [1]: collapsed

C=CCN(C)CCCCCCOc1ccc(C(=O)c2ccc(Br)cc2)c(F)c1 [Ro 48-8071]
IC50 [2]: 9 µM

CC(C)(C)c1cc(C=C(C#N)C#N)cc(C(C)(C)C)c1O [SF6847, reference compound]
effect on ΔpH [3]: very rapid (seconds) collapse in ΔpH

CC(C)=CCC/C(C)=C/CNCCNC1C2CC3CC(C2)CC1C3 (stereo not shown) [compound 1, SQ109]
IC50 [4]: ≥ 50 µM
IC50 [5]: ≥ 50 µM
IC50 ([6]; read-out: Bs IC50): 7.6 µg/mL
IC50 [7]: ≥ 50 µM
IC50 [8]: ~30 µg/mL (≈ 90.8 µM)
effect on nonreplicating bacterial activity (CFU) ([9]; 1 μg/mL, absence of MK-4): only a small effect
effect on nonreplicating bacterial activity (CFU) ([9]; 1 μg/mL, presence of 1 mM MK-4): essentially no effect
reduction of cell activity (CFU) ([9]; 10 μg/mL, 7 days exposure, absence of MK-4): ~4 log units
effect on nonreplicating bacterial activity (CFU) ([9]; 10 μg/mL, presence of 1 mM MK-4): small effect
IC50 [10]: ≥ 50 µM
activity [11]: ~100 µM
IC50 [12]: ≥ 50 µM
Sc IC50 [13]: 1.1 µg/mL
IC50 ([14]; read-out: Ec IC50): 2.8 µg/mL
IC50 [15]: 30.3 µM
MIC ([16]; read-out: Mt MIC): 0.1 to 0.2 µg/mL
MIC [16, 25]: 0.3 to 0.6 µM
activity [17]: ~100 µM
IC50 [18]: 6 µg/mL (≈ 18.2 µM)
MIC [19]: > 120 µg/mL
IC50 ([20]; read-out: Ca IC50): 3.3 µg/mL
IC50 [21]: ≥ 50 µM
effect on pH gradient (ΔpH) [1]: collapsed

CC[C@@H](CO)NCCN[C@@H](CC)CO [compound 2, ethambutol]
Ms MIC [22]: 1 µg/mL
Mt MIC [23]: 2 µg/mL

CC(C)=CCC/C(C)=C/CNCCOC1C2CC3CC(C2)CC1C3 (stereo not shown) [compound 3]
IC50 ([6]; read-out: Bs IC50): 16 µg/mL
activity ([11]; human SQS, weak activity): ~100 µM
effect on ATP synthesis [24]: inhibition of ATP synthesis
IC50 ([13]; read-out: Sc IC50): 1.8 µg/mL
IC50 ([14]; read-out: Ec IC50): 2.8 µg/mL
MIC ([16]; read-out: Mt MIC): 0.02 to 0.05 µg/mL
MIC [16, 25]: 0.06 to 0.15 µM
activity ([17]; SaCrtM, weak activity): ~100 µM
IC50 [18]: 10 µg/mL (≈ 30.2 µM)
MIC [19]: ~8 µg/mL (≈ 24.1 µM)
IC50 ([20]; read-out: Ca IC50): 12 µg/mL

CC(C)=CCC/C(C)=C/COCCNC1C2CC3CC(C2)CC1C3 (stereo not shown) [compound 4]
IC50 ([6]; read-out: Bs IC50): > 66 µg/mL
IC50 [6, 26]: > 199 µM
activity ([11]; human SQS, weak activity): ~100 µM
IC50 ([13]; read-out: Sc IC50): > 33 µg/mL
IC50 [13, 27]: > 100 µM
IC50 ([14]; read-out: Ec IC50): 4.3 µg/mL
Mt MIC [16]: 0.19 µg/mL
MIC ([16]; read-out: Mt MIC): ~0.2 µg/mL
activity ([17]; SaCrtM, weak activity): ~100 µM
IC50 [18]: 112 µg/mL (≈ 338 µM)
MIC [19]: > 120 µg/mL
IC50 ([20]; read-out: Ca IC50): > 66 µg/mL
IC50 [20, 28]: > 199 µM

CC(C)=CCC/C(C)=C/COCCOC1C2CC3CC(C2)CC1C3 (stereo not shown) [compound 5]
IC50 ([6]; read-out: Bs IC50): > 66 µg/mL
IC50 [6, 26]: > 199 µM
IC50 ([13]; read-out: Sc IC50): > 332 µg/mL
IC50 [13, 27]: > 1000 µM
IC50 ([14]; read-out: Ec IC50): > 332 µg/mL
IC50 ([14]; read-out: Ec IC50 (in parentheses)): > 1000 µM
effect on ΔpH [3]: no effect
IC50 [18]: 73 µg/mL (≈ 220 µM)
MIC [19]: > 64 µg/mL
IC50 ([20]; read-out: Ca IC50): > 66 µg/mL
IC50 [20, 28]: > 198 µM

CC(C)=CCC/C(C)=C/CNCCCOC1C2CC3CC(C2)CC1C3 (stereo not shown) [compound 6]
IC50 ([6]; read-out: Bs IC50): 3 µg/mL
IC50 ([13]; read-out: Sc IC50): 2.7 µg/mL
IC50 ([14]; read-out: Ec IC50): 2.3 µg/mL
MIC ([16]; read-out: Mt MIC): 1.6 µg/mL
IC50 [18]: 3.4 µg/mL (≈ 9.84 µM)
MIC [19]: ~8 µg/mL (≈ 23.2 µM)
IC50 ([20]; read-out: Ca IC50): 6.5 µg/mL
